The values below come from ChEMBL document CHEMBL1123397, “Antiarrhythmic activity of 17 beta-aminoestratrienes. Comparison of 3-ols and 3-acetates with the corresponding 3-(3-amino-2-hydroxypropyl) ethers” (1986).

Values after ≈ are worked out from the molar mass of the structure shown. Active and inactive are the calls of the source. The rule behind the calls is not given here.

In test [1] the test system is Rattus norvegicus. Briefly: Effective dose that antagonized arrhythmias evoked by coronary artery ligation in the rat was measured at 5 mg/kg dose. The class given is functional.
The test system of test [2] is Rattus norvegicus. The test is described as follows: Effect on heart rate after isoprenaline induced tachycardia in the anesthetized rat at 5 mg/kg dose. Type of test: functional. In outline:
(§1)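 Same ligation protocol in anaesthetised male Wistar rats. Heart rate was taken from the lead II ECG at three points: just before i.v. drug or vehicle, 14 min after it (just before isoprenaline 10 μg/kg), and 1 min after isoprenaline. Pre vs post rates and isoprenaline responses vs controls were compared by Student's t test. Mean ± SEM of 7-12 observations.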

The test system of test [3] is Rattus norvegicus. The test is described as follows: Effect on heart rate before isoprenaline induced tachycardia in the anesthetized rat at 5 mg/kg dose. Type of test: functional. Put shortly: (§2)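 Test drug or vehicle was given i.v., and isoprenaline (10 µg/kg) 14 min later. Heart rate was read from the lead II ECG just before drug, at 14 min (pre-isoprenaline) and 1 min after isoprenaline. Compared by Student's t test; 7–12 animals per group; mean ± SEM.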

Test [4] relates to Rattus norvegicus. Briefly: Effect on heart rate on 1 min post isoprenaline induced tachycardia in the anesthetized rat at 5.0 mg/kg dose. The class given is functional. Put shortly:
as §2

The subject of test [5] is Rattus norvegicus. Briefly: Compound was tested for antagonism of Ventricular Fibrilloflutter (VF) evoked by coronary artery ligation in the rat measured at 10 mg/kg dose. Type of test: functional, Heart. Put shortly:
(§3)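 Male Wistar rats, anaesthetised and artificially ventilated, with left thoracotomy; silk suture under main left coronary artery. After stabilization, test drug or vehicle i.v.; 14 min later isoprenaline 10 μg/kg; 1 min after that the ligature was tightened and VF incidence recorded over 30 min. Carotid pressure and lead II ECG monitored continuously. 7-12 animals per group.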

In test [6] the test system is Rattus norvegicus. The test is described as follows: Antagonism of Ventricular Fibrilloflutter (VF) evoked by coronary artery ligation in the rat measured at 2 mg/kg dose. Type of test: functional, Heart. In outline:
as §3

Test [7] deals with Rattus norvegicus. Briefly: Compound was tested for antagonism of Ventricular Fibrilloflutter (VF) evoked by coronary artery ligation in the rat measured at 5 mg/kg dose. Type of test: functional, Heart. In outline:
as §3

Test [8] relates to Rattus norvegicus. Briefly: Mean change in heart rate recorded 14 min after the administration of compound. The class given is functional. Put shortly:
as §2

For test [9], the species on record is Rattus norvegicus. Briefly: Maximum increase in heart rate evoked by isoprenaline. Type of test: functional. In outline: as §2
Test [10] is filed under the species Cavia porcellus. The test is described as follows: Compound was tested for antiarrhythmic activity expressed as action potential height (AP) in guinea pig atria at 1(ug/mL) concentration. The class given is functional, Heart. In outline: (§4)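 Guinea pig left atria pinned in a recording chamber, superfused with carbogen-gassed Krebs solution at 35 ± 0.5 °C and electrically stimulated. Transmembrane action potentials were recorded with conventional microelectrodes, giving RMP, AP height, APD50, APD90 and maximum rate of depolarization. Values are mean ± SEM from n cells across five preparations.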

For test [11], the species on record is Cavia porcellus. The test is described as follows: Compound was tested for antiarrhythmic activity expressed as action potential height (AP) in guinea pig atria at 2(ug/mL) concentration. Type of test: functional, Heart. Put shortly: as §4
Test [12] is filed under the species Cavia porcellus. The test is described as follows: Compound was tested for antiarrhythmic activity (time taken to reach 50% repolarization) in guinea pig atria at 1(ug/mL) concentration. Type of test: functional, Heart. In outline: as §4
The species named for test [13] is Cavia porcellus. The test is described as follows: Compound was tested for antiarrhythmic activity (time taken to reach 50% repolarization) in guinea pig atria at 2(ug/mL) concentration. The class given is functional, Heart. In outline: as §4
Test [14] is filed under the species Cavia porcellus. Briefly: Compound was tested for antiarrhythmic activity (time taken to reach 50% repolarization) in guinea pig atria at 4(ug/mL) concentration. Type of test: functional, Heart. Put shortly:
as §4

Test [15] is filed under the species Cavia porcellus. The test is described as follows: Compound was tested for antiarrhythmic activity (time taken to reach 90% repolarization) in guinea pig atria at 1(ug/mL) concentration. The class given is functional, Heart. In outline:
as §4

The species named for test [16] is Cavia porcellus. The test is described as follows: Compound was tested for antiarrhythmic activity (time taken to reach 90% repolarization) in guinea pig atria at 2(ug/mL) concentration. The class given is functional, Heart. In outline: as §4
The species entered for test [17] is Cavia porcellus. The test is described as follows: Compound was tested for antiarrhythmic activity (time taken to reach 90% repolarization) in guinea pig atria at 4(ug/mL) concentration. The class given is functional, Heart. Put shortly: as §4
Test [18] is filed under the species Cavia porcellus. The test is described as follows: Compound was tested for antiarrhythmic activity expressed as action potential height (AP) in guinea pig atria at 4(ug/mL) concentration. The class given is functional, Heart. Put shortly: as §4
The species entered for test [19] is Cavia porcellus. Briefly: Compound was tested for antiarrhythmic activity (maximum rate of phase 0 depolarization- MRD) in guinea pig atria at 1(ug/mL) concentration. The class given is functional, Heart. In outline: as §4
Test [20] is filed under the species Cavia porcellus. The test is described as follows: Compound was tested for antiarrhythmic activity (maximum rate of phase 0 depolarization- MRD) in guinea pig atria at 2(ug/mL) concentration. The class given is functional, Heart. Put shortly:
as §4

The species entered for test [21] is Cavia porcellus. The test is described as follows: Compound was tested for antiarrhythmic activity (maximum rate of phase 0 depolarization- MRD) in guinea pig atria at 4(ug/mL) concentration. Type of test: functional, Heart. Put shortly: as §4
The species entered for test [22] is Cavia porcellus. The test is described as follows: Compound was tested for antiarrhythmic activity expressed as resting membrane potential (RMP) in guinea pig atria at 1(ug/mL) concentration. Type of test: functional. The settings on record: Heart. Put shortly: as §4
For test [23], the species on record is Cavia porcellus. Briefly: Compound was tested for antiarrhythmic activity expressed as resting membrane potential (RMP) in guinea pig atria at 2(ug/mL) concentration. Type of test: functional. The settings on record: Heart. In outline: as §4
The species entered for test [24] is Cavia porcellus. Briefly: Compound was tested for antiarrhythmic activity expressed as resting membrane potential (RMP) in guinea pig atria at 4(ug/mL) concentration. The class given is functional. The settings on record: Heart. Put shortly:
as §4

The species entered for test [25] is Cavia porcellus. Briefly: Concentration required to reduce maximum following frequencu (MFF) of isolated guinea pig atria by 25%. The class given is functional. In outline:
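Guinea pig left atria in an organ bath of Krebs solution at 35 °C, gassed with carbogen, electrically driven, isometric contractions recorded. Drugs added cumulatively; maximum following frequency determined 6 min after each concentration. Concentration reducing MFF by 25% (EC25) calculated from six preparations.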

The species entered for test [26] is Mus musculus. Briefly: ED 50 value against aconitine-induced arrhythmias in mice. The class given is functional. In outline:
(§5)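 Anaesthetised mice were given test compound intraperitoneally, then aconitine intravenously to induce arrhythmia. At least three doses were tested in separate groups (n = 6-10). ED50 is the dose raising the arrhythmogenic aconitine dose 50% above the control requirement.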

Test [27] relates to Rattus norvegicus. The test is described as follows: Effect dose of compound that antagonized arrhythmias evoked by coronary artery ligation in the rat was measured at 0.05 mg/kg dose. Type of test: functional. In outline:
as §3

For test [28], the system named is Rattus norvegicus. The test is described as follows: Compound was tested for antagonism of Ventricular Fibrilloflutter (VF) evoked by coronary artery ligation in the rat measured at 0.05 mg/kg dose. The class given is functional, Heart. In outline:
as §3

Test [29] concerns Rattus norvegicus. The test is described as follows: Compound was tested for antagonism of Ventricular Fibrilloflutter (VF) evoked by coronary artery ligation in the rat measured at 0.1 mg/kg dose. The class given is functional, Heart. Put shortly:
as §3

Test [30] relates to Rattus norvegicus. Briefly: Compound was tested for antagonism of Ventricular Fibrilloflutter (VF) evoked by coronary artery ligation in the rat measured at 0.02 mg/kg dose. The class given is functional, Heart. In outline: as §3
Test [31] is filed under the species Mus musculus. The test is described as follows: ED 50 value against aconitine-induced arrhythmias in mice; IA is Inactive. Type of test: functional, organism-based. Put shortly:
as §5

Test [32] deals with Rattus norvegicus. Briefly: Effective dose that antagonized arrhythmias evoked by coronary artery ligation in the rat was measured at 1.0 mg/kg dose. Type of test: functional.
The test system of test [33] is Rattus norvegicus. The test is described as follows: Effect on heart rate after isoprenaline induced tachycardia in the anesthetized rat at 2 mg/kg dose. Type of test: functional. In outline:
as §1

Test [34] concerns Rattus norvegicus. Briefly: Effect on heart rate before isoprenaline induced tachycardia in the anesthetized rat at 2 mg/kg dose. Type of test: functional. Put shortly: as §2
Test [35] concerns Rattus norvegicus. Briefly: Effect on heart rate on 1 min post isoprenaline induced tachycardia in the anesthetized rat at 2.0 mg/kg dose. The class given is functional. In outline: as §2
The subject of test [36] is Rattus norvegicus. The test is described as follows: Compound was tested for antagonism of arrhythmias evoked by coronary artery ligation in the rat measured at 1 mg/kg dose. Type of test: functional. Put shortly: as §3

As a reminder, the ED50 is the midpoint of the dose-response relation. For the compound `CC(=O)Nc1ccc(OCC(O)CNC(C)C)cc1` (stereo unspecified) [PRACTOLOL], it took a dose of 5.6 mg/kg to reach the 50% effect level in the test with Rattus norvegicus [1] (ED50). In addition, the figures for the Heart rate with Rattus norvegicus [2], in the test on Rattus norvegicus [3] and in the test on Rattus norvegicus [4] were 351 beats min-1, 459 beats min-1 and 377 beats min-1, respectively. Besides, the VF came to 29% in the test on Rattus norvegicus [5], 80% in the test with Rattus norvegicus [6] and 43% with Rattus norvegicus [7]. Moreover, the Change in the test on Rattus norvegicus [8] was -23.5%. The same compound had an Increase in the test filed under Rattus norvegicus [9] of 7.4%.

For orientation: EC25 means the concentration at which the effect reaches the 25% level. A lower EC25 goes with greater potency. For the compound `CNC1[C@H](O)C[C@H]2[C@@H]3CCc4cc(O)ccc4[C@H]3CC[C@]12C` (stereo partly specified), the AP is 85.8 mV in the test listed under Cavia porcellus [10], 86.3 mV in the test listed under Cavia porcellus [11] and 81.5 mV in the test listed under Cavia porcellus [18]. In addition, the APD50 in the test listed under Cavia porcellus [12] is 49.2 ms; in the test listed under Cavia porcellus [13], 45.5 ms; in the test listed under Cavia porcellus [14] it was 44.5 ms. Further, the figures for the APD90 in the test listed under Cavia porcellus [15], in the test filed under Cavia porcellus [16] and in the test filed under Cavia porcellus [17] were 83.6 ms, 80.2 ms and 80.6 ms, respectively. The figures for the MRD in the test filed under Cavia porcellus [19], in the test filed under Cavia porcellus [20] and in the test filed under Cavia porcellus [21] were 98.4 V s-1, 86.5 V s-1 and 62.4 V s-1, respectively. Also, the RMP in the test listed under Cavia porcellus [22] was 72.8 mV; in the test filed under Cavia porcellus [23], 75.8 mV; in the test listed under Cavia porcellus [24] it was 72.1 mV. The 25% effect level in the test listed under Cavia porcellus [25] (EC25) was put at 1.67 µg/mL (≈ 5.54 µM). Further, the 50% effective dose (ED50) came to 5.9 mg/kg in the test listed under Mus musculus [26] and 0.04 mg/kg in the test with Rattus norvegicus [27]. For the same compound, the results for the VF in the test on Rattus norvegicus [28], in the test with Rattus norvegicus [29] and with Rattus norvegicus [30] were 33%, 17% and 83%, respectively.

`CNC1[C@H](O)C[C@H]2[C@@H]3CCc4cc(OCC(O)CNC(C)(C)C)ccc4[C@H]3CC[C@]12C` (stereo partly specified) registered an EC25 in the test filed under Cavia porcellus [25] of 38.6 µg/mL (≈ 89.6 µM). Moreover, the ED50 entry in the test listed under Mus musculus [31] is “inactive”. For the same compound, the ED50 in the test with Rattus norvegicus [32] was found to be 0.7 mg/kg. For the same compound, the VF in the test with Rattus norvegicus [28] came out at 67%; in the test on Rattus norvegicus [6], 0%; in the test on Rattus norvegicus [36], 25%. Further, the Heart rate in the test with Rattus norvegicus [33] came out at 294 beats min-1; with Rattus norvegicus [34], 415 beats min-1; in the test with Rattus norvegicus [35] it was 302 beats min-1. The Change with Rattus norvegicus [8] is -29.2%. The Increase in the test filed under Rattus norvegicus [9] is 3%.
